Measured values reported in ChEMBL document CHEMBL2177069, “Novel peptidomimetic compounds containing redox active chalcogens and quinones as potential anticancer agents” (Eur J Med Chem, 2012).

Key:
U-251 = test: Cytotoxicity against human U251 cells; format: functional; details: for TGI: read-out: pTGI (converted)
TK-10 = test: Cytotoxicity against human TK10 cells; format: functional; details: for TGI: read-out: pTGI (converted)
BT-549 = test: Cytotoxicity against human BT549 cells; format: functional; details: for TGI: read-out: pTGI (converted)
NCI-H226 = test: Cytotoxicity against human NCI-H226 cells; format: functional; details: for CC50: read-out: pLC50 (the source's name) (converted); for TGI: read-out: pTGI (converted)
Hs-578T = test: Cytotoxicity against human Hs578T cells; format: functional; details: for TGI: read-out: pTGI (converted)
[1] = Cytotoxicity against human PHF cells after 24 hrs by MTT assay; format: cell-based
Method in brief: (§1)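 MTT assay. Cells were seeded at 50,000 cells/mL in medium with 10% fetal calf serum and grown for two days at 37 °C, 10% CO2. Serial dilutions of compound were then added for 24 h. MTT was added (final 0.5 mg/mL) for 2 h, and the formazan was pelleted, washed, dissolved in isopropanol with 0.4% HCl and read at 590 nm. IC50 is the concentration giving 50% of untreated-control absorbance, taken from dose-response curves; mean of two parallel experiments.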

M14 = test: Cytotoxicity against human M14 cells; format: functional; details: for TGI: read-out: pTGI (converted)
Saccharomyces cerevisiae [2] = test: Growth inhibition of wild type Saccharomyces cerevisiae BY4741 at 20 ug/disc after 24 to 48 hrs by agar diffusion assay; format: functional; details: read-out: DIZ
Method in brief: (§2)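 S. cerevisiae deletion mutants or wild type grown on YPD, seeded into liquid agar medium at an optical density of 0.1. 6 mm paper discs soaked with methanolic compound solution were placed on the plates and incubated at 30 °C. Growth was checked after 1 and 2 days, and the inhibition zone diameter was recorded in mm.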

ACHN = test: Cytotoxicity against human ACHN cells; format: functional; details: for TGI: read-out: pTGI (converted)
MDA-MB-435 = test: Cytotoxicity against human MDA-MB-435 cells; format: functional; details: for TGI: read-out: pTGI (converted)
HCT-116 = test: Cytotoxicity against human HCT116 cells; format: functional; details: for TGI: read-out: pTGI (converted)
SK-MEL-28 = test: Cytotoxicity against human SK-MEL-28 cells; format: functional; details: for TGI: read-out: pTGI (converted)
EKVX = test: Cytotoxicity against human EKVX cells; format: functional; details: for TGI: read-out: pTGI (converted)
HCT-15 = test: Cytotoxicity against human HCT15 cells; format: functional; details: for TGI: read-out: pTGI (converted)
Saccharomyces cerevisiae [3] = test: Growth inhibition of UFD2-deficient Saccharomyces cerevisiae YDL190C mutant at 20 ug/disc after 24 to 48 hrs by agar diffusion assay; format: functional; details: read-out: DIZ; method in brief: as §2
SNB-19 = test: Cytotoxicity against human SNB19 cells; format: functional; details: for TGI: read-out: pTGI (converted)
NCI-H522 = test: Cytotoxicity against human NCI-H522 cells; format: functional; details: for TGI: read-out: pTGI (converted)
HOP-62 = test: Cytotoxicity against human HOP62 cells; format: functional; details: for TGI: read-out: pTGI (converted)
KM12 = test: Cytotoxicity against human KM12 cells; format: functional; details: for TGI: read-out: pTGI (converted)
Saccharomyces cerevisiae [4] = test: Growth inhibition of PST2-deficient Saccharomyces cerevisiae YDR032C mutant at 20 ug/disc 24 to 48 hrs by agar diffusion assay; format: functional; details: read-out: DIZ; method in brief: as §2
HUVEC = test: Cytotoxicity against human HUVEC cells after 24 hrs by MTT assay; format: cell-based; method in brief: as §1
NCI-H23 = test: Cytotoxicity against human NCI-H23 cells; format: functional; details: for TGI: read-out: pTGI (converted)
NCI-H322M = test: Cytotoxicity against human NCI-H322M cells; format: functional; details: for TGI: read-out: pTGI (converted)
CAKI-1 = test: Cytotoxicity against human Caki1 cells; format: functional; details: for TGI: read-out: pTGI (converted)
MDA-MB-231 = test: Cytotoxicity against human MDA-MB-231 cells; format: functional; details: for TGI: read-out: pTGI (converted)
A-431 = test: Cytotoxicity against human A431 cells after 24 hrs by MTT assay; format: functional, cell-based; details: A-431, 24 h; method in brief: as §1
NCI-H460 = test: Cytotoxicity against human NCI-H460 cells; format: functional; details: for TGI: read-out: pTGI (converted)
MCF7 = test: Cytotoxicity against human MCF7 cells after 24 hrs by MTT assay; format: functional, cell-based; details: MCF7, 24 h; method in brief: as §1
UO-31 = test: Cytotoxicity against human UO31 cells; format: functional; details: for TGI: read-out: pTGI (converted)
Saccharomyces cerevisiae [5] = test: Growth inhibition of SOD2-deficient Saccharomyces cerevisiae YHR008C mutant at 20 ug/disc 24 to 48 hrs by agar diffusion assay; format: functional; details: read-out: DIZ; method in brief: as §2
RXF 393 = test: Cytotoxicity against human RXF393 cells; format: functional
HOP-92 = test: Cytotoxicity against human HOP92 cells; format: functional

CC1=C([Se]CC(OC(=O)[C@@H](CSSC(C)(C)C)NC(=O)C(C)(C)C)C(=O)NCCCCCC(=O)OCc2ccccc2)C(=O)c2ccccc2C1=O (stereo partly drawn)
GI50 (U-251): 1.26 µM
LC50 (U-251): 6.31 µM
TGI (U-251): 2.82 µM
GI50 (TK-10): 2.4 µM
LC50 (TK-10): 8.13 µM
TGI (TK-10): 4.47 µM
GI50 (BT-549): 1.78 µM
LC50 (BT-549): 5.62 µM
TGI (BT-549): 3.16 µM
GI50 (NCI-H226): 2.34 µM
CC50 (NCI-H226): 9.12 µM
TGI (NCI-H226): 4.68 µM
GI50 (Hs-578T): 2.19 µM
LC50 (Hs-578T): > 100 µM
TGI (Hs-578T): 5.5 µM
IC50 [1]: 4 µM
GI50 (M14): 2.04 µM
LC50 (M14): 7.94 µM
TGI (M14): 4.07 µM
zone of inhibition at 20 µg/disc (Saccharomyces cerevisiae [2]): 0 mm
GI50 (ACHN): 2.14 µM
LC50 (ACHN): 14.5 µM
TGI (ACHN): 4.9 µM
GI50 (MDA-MB-435): 2.29 µM
LC50 (MDA-MB-435): 25.1 µM
TGI (MDA-MB-435): 5.5 µM
GI50 (HCT-116): 1.55 µM
LC50 (HCT-116): 8.91 µM
TGI (HCT-116): 3.72 µM
GI50 (SK-MEL-28): 1.91 µM
LC50 (SK-MEL-28): 6.46 µM
TGI (SK-MEL-28): 3.55 µM
GI50 (EKVX): 2.24 µM
LC50 (EKVX): > 100 µM
TGI (EKVX): 5.37 µM
GI50 (HCT-15): 3.24 µM
LC50 (HCT-15): 66.1 µM
TGI (HCT-15): 12.9 µM
zone of inhibition at 20 µg/disc (Saccharomyces cerevisiae [3]): 0 mm
GI50 (SNB-19): 1.1 µM
LC50 (SNB-19): 6.03 µM
TGI (SNB-19): 2.57 µM
GI50 (NCI-H522): 1.7 µM
LC50 (NCI-H522): 6.17 µM
TGI (NCI-H522): 3.24 µM
GI50 (HOP-62): 1.02 µM
LC50 (HOP-62): 9.12 µM
TGI (HOP-62): 3.02 µM
GI50 (KM12): 1.78 µM
LC50 (KM12): 6.76 µM
TGI (KM12): 3.47 µM
zone of inhibition at 20 µg/disc (Saccharomyces cerevisiae [4]): 11 mm
IC50 (HUVEC): 10 µM
GI50 (NCI-H23): 2.4 µM
LC50 (NCI-H23): > 100 µM
TGI (NCI-H23): 7.08 µM
GI50 (NCI-H322M): 0.398 µM
LC50 (NCI-H322M): > 100 µM
TGI (NCI-H322M): 2.29 µM
GI50 (CAKI-1): 2.19 µM
LC50 (CAKI-1): 9.33 µM
TGI (CAKI-1): 4.57 µM
GI50 (MDA-MB-231): 1.91 µM
LC50 (MDA-MB-231): 9.33 µM
TGI (MDA-MB-231): 4.27 µM
IC50 (A-431): 4 µM
GI50 (NCI-H460): 0.631 µM
LC50 (NCI-H460): 9.55 µM
TGI (NCI-H460): 2.51 µM
IC50 (MCF7): 8 µM
GI50 (UO-31): 1.48 µM
LC50 (UO-31): 6.76 µM
TGI (UO-31): 3.16 µM
zone of inhibition at 20 µg/disc (Saccharomyces cerevisiae [5]): 0 mm

CC1=C([Se]CC(OC(=O)[C@@H](CO)NC(=O)OC(C)(C)C)C(=O)NCCCCCC(=O)OCc2ccccc2)C(=O)c2ccccc2C1=O (stereo partly drawn)
GI50 (U-251): 0.933 µM
LC50 (U-251): 4.9 µM
TGI (U-251): 2.19 µM
GI50 (TK-10): 2.04 µM
LC50 (TK-10): 5.89 µM
TGI (TK-10): 3.47 µM
GI50 (BT-549): 1.74 µM
LC50 (BT-549): 5.62 µM
TGI (BT-549): 3.09 µM
GI50 (NCI-H226): 2.24 µM
CC50 (NCI-H226): 8.71 µM
TGI (NCI-H226): 4.37 µM
GI50 (Hs-578T): 2 µM
LC50 (Hs-578T): > 100 µM
TGI (Hs-578T): 4.68 µM
IC50 [1]: 27 µM
GI50 (RXF 393): 2.69 µM
LC50 (RXF 393): 6.46 µM
TGI (RXF 393; read-out: pTGI (converted)): 4.17 µM
GI50 (M14): 1.78 µM
LC50 (M14): 6.03 µM
TGI (M14): 3.31 µM
zone of inhibition at 20 µg/disc (Saccharomyces cerevisiae [2]): 0 mm
GI50 (ACHN): 1.66 µM
LC50 (ACHN): 5.75 µM
TGI (ACHN): 3.09 µM
GI50 (MDA-MB-435): 1.78 µM
LC50 (MDA-MB-435): 6.76 µM
TGI (MDA-MB-435): 3.47 µM
GI50 (HCT-116): 1.38 µM
LC50 (HCT-116): 5.37 µM
TGI (HCT-116): 2.75 µM
GI50 (SK-MEL-28): 1.78 µM
LC50 (SK-MEL-28): 5.75 µM
TGI (SK-MEL-28): 3.24 µM
GI50 (EKVX): 1.82 µM
LC50 (EKVX): 8.32 µM
TGI (EKVX): 3.89 µM
GI50 (HCT-15): 1.95 µM
LC50 (HCT-15): 7.41 µM
TGI (HCT-15): 3.8 µM
zone of inhibition at 20 µg/disc (Saccharomyces cerevisiae [3]): 0 mm
GI50 (SNB-19): 0.776 µM
LC50 (SNB-19): 5.01 µM
TGI (SNB-19): 2.14 µM
GI50 (NCI-H522): 2 µM
LC50 (NCI-H522): 6.03 µM
TGI (NCI-H522): 3.47 µM
GI50 (HOP-62): 0.417 µM
LC50 (HOP-62): 4.79 µM
TGI (HOP-62): 1.74 µM
GI50 (HOP-92): 1.86 µM
LC50 (50% lethal concentration) (HOP-92): 5.89 µM
TGI (HOP-92; read-out: pTGI (converted)): 3.31 µM
GI50 (KM12): 1.51 µM
LC50 (KM12): 5.5 µM
TGI (KM12): 2.88 µM
zone of inhibition at 20 µg/disc (Saccharomyces cerevisiae [4]): 15 mm
IC50 (HUVEC): 35 µM
GI50 (NCI-H23): 1.82 µM
TGI (NCI-H23): 4.07 µM
GI50 (NCI-H322M): 0.417 µM
LC50 (NCI-H322M): 27.5 µM
TGI (NCI-H322M): 1.91 µM
GI50 (CAKI-1): 1.82 µM
LC50 (CAKI-1): 6.03 µM
TGI (CAKI-1): 3.31 µM
GI50 (MDA-MB-231): 1.66 µM
LC50 (MDA-MB-231): 6.03 µM
TGI (MDA-MB-231): 3.16 µM
IC50 (A-431): 4 µM
GI50 (NCI-H460): 0.457 µM
LC50 (NCI-H460): 5.37 µM
TGI (NCI-H460): 1.62 µM
IC50 (MCF7): 5 µM
GI50 (UO-31): 1.55 µM
LC50 (UO-31): 5.89 µM
TGI (UO-31): 3.02 µM
zone of inhibition at 20 µg/disc (Saccharomyces cerevisiae [5]): 11 mm
